Data from ChEMBL document CHEMBL2331506, “Design, synthesis, antiviral and cytostatic evaluation of novel isoxazolidine nucleotide analogues with a carbamoyl linker” (Bioorg Med Chem, 2013).
Calls of active or inactive are those of the source. The rule behind the calls is not given here.

Tests used:
K562 = test: Cytotoxicity against human K562 cells; format: functional, cell-based
HeLa [1] = test: Cytotoxicity against human HeLa cells; format: functional, cell-based
Sindbis virus = test: Antiviral activity against Sindbis virus infected in african green monkey Vero cells assessed as reduction of virus-induced cytopathogenicity at 250 uM; format: functional, organism-based
Summary of the method: (§1)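 Confluent monolayers (HEL fibroblasts, Vero, or HeLa cells as listed) were infected with 100 CCID50 of virus in the presence of varying compound concentrations. Virus-induced cytopathicity or plaque formation was scored once cytopathicity was complete in untreated infected controls. EC50 was taken as the concentration reducing cytopathogenicity or plaque formation by 50%.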

Feline coronavirus = test: Antiviral activity against Feline coronavirus infected in cat CRFK cells assessed as reduction of virus-induced cytopathogenicity at 250 uM; format: functional, organism-based
[2] = system: Respiratory syncytial virus; test: Antiviral activity against Respiratory syncytial virus long infected in human HeLa cells assessed as reduction of virus-induced cytopathogenicity at 250 uM; format: functional, organism-based; summary of the method: as §1
HeLa [3] = test: Cytostatic activity against human HeLa cells assessed as inhibition of cell proliferation after 72 hrs by Coulter counter analysis; format: functional, cell-based
Summary of the method: (§2)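 Each well received (5–7.5) × 10^4 tumor cells plus compound. L1210 cells grew 48 h and CEM and HeLa cells grew 72 h, at 37 °C in humidified CO2. Cells were then counted electronically, and IC50 was taken as the concentration inhibiting proliferation by 50%.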

[4] = system: Vesicular stomatitis virus; test: Antiviral activity against Vesicular stomatitis virus infected in human HeLa cells assessed as reduction of virus-induced cytopathogenicity at 250 uM; format: functional, organism-based
Summary of the method: (§3)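 Confluent cell monolayers were infected with 100 CCID50 of virus while exposed to varying compound concentrations. Cytopathicity was scored once it was complete in untreated infected controls. EC50 was taken as the concentration that reduced virus-induced cytopathogenicity by 50%.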

Punta Toro virus = test: Antiviral activity against Punta Toro virus infected in african green monkey Vero cells assessed as reduction of virus-induced cytopathogenicity at 250 uM; format: functional, organism-based; summary of the method: as §1
CCRF-CEM = test: Cytostatic activity against human CEM cells assessed as inhibition of cell proliferation after 72 hrs by Coulter counter analysis; format: functional, cell-based; summary of the method: as §2
Human alphaherpesvirus 1 [5] = test: Antiviral activity against Herpes simplex virus 1 KOS infected in human HEL cells assessed as reduction of virus-induced cytopathogenicity at 250 uM; format: functional, organism-based; summary of the method: as §1
L1210 = test: Cytostatic activity against mouse L1210 cells assessed as inhibition of cell proliferation after 48 hrs by Coulter counter analysis; format: functional, cell-based; conditions: L1210, 48 h; summary of the method: as §2
Coxsackievirus B4 = test: Antiviral activity against Coxsackievirus B4 infected in african green monkey Vero cells assessed as reduction of virus-induced cytopathogenicity at 250 uM; format: functional, organism-based; summary of the method: as §1
[6] = system: Human immunodeficiency virus 1; test: Antiviral activity against Human immunodeficiency virus 1 3B infected in human CEM cells assessed as reduction of virus-induced giant cell formation at 250 uM after 4 to 5 days; format: functional, organism-based; conditions: CCRF-CEM
Summary of the method: (§4)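 CEM cells at 3 × 10^5 cells/mL were infected with HIV at 100 CCID50 per mL in the presence of compound dilutions. They were held 4–5 days at 37 °C in humidified CO2. Syncytium (giant cell) formation was scored microscopically, and EC50 was taken as the concentration inhibiting giant cell formation by 50%.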

[7] = system: Vesicular stomatitis virus; test: Antiviral activity against Vesicular stomatitis virus infected in human HEL cells assessed as reduction of virus-induced cytopathogenicity at 250 uM; format: functional, organism-based; summary of the method: as §3
Human alphaherpesvirus 2 = test: Antiviral activity against Herpes simplex virus 2 G infected in human HEL cells assessed as reduction of virus-induced cytopathogenicity at 250 uM; format: functional, organism-based; conditions: strain G; summary of the method: as §1
Human alphaherpesvirus 1 [8] = test: Antiviral activity against thymidine kinase-deficient, ACV-resistant Herpes simplex virus 1 KOS infected in human HEL cells assessed as reduction of virus-induced cytopathogenicity at 250 uM; format: functional, organism-based; summary of the method: as §3
Influenza A virus [9] = test: Antiviral activity against Influenza A virus H3N2 infected in dog MDCK cells assessed as reduction of virus-induced cytopathogenicity at 250 uM; format: functional, organism-based; summary of the method: as §3
HeLa [10] = test: Cytotoxicity against human HeLa cells assessed as alteration of cell morphology up to 100 uM by microscopic analysis; format: cell-based
Summary of the method: (§5)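 Uninfected host-cell cultures were exposed to compound and examined by microscopy. Cytotoxicity was expressed as the minimum cytotoxic concentration (MCC) causing a microscopically detectable alteration of normal cell morphology.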

MDCK = test: Cytotoxicity against dog MDCK cells assessed as alteration of cell morphology up to 100 uM by microscopic analysis; format: cell-based, Canis lupus familiaris; summary of the method: as §5
Felid alphaherpesvirus 1 = test: Antiviral activity against Feline herpes virus infected in cat CRFK cells assessed as reduction of virus-induced cytopathogenicity at 250 uM; format: functional, organism-based
[11] = Cytotoxicity against cat CRFK cells assessed as alteration of cell morphology up to 100 uM by microscopic analysis; format: cell-based, Felis catus; summary of the method: as §5
[12] = system: Mammalian orthoreovirus 1; test: Antiviral activity against Reovirus 1 infected in african green monkey Vero cells assessed as reduction of virus-induced cytopathogenicity at 250 uM; format: functional, organism-based; summary of the method: as §1
Human respirovirus 3 = test: Antiviral activity against Parainfluenza virus 3 infected in african green monkey Vero cells assessed as reduction of virus-induced cytopathogenicity at 250 uM; format: functional, organism-based; summary of the method: as §1
Influenza A virus [13] = test: Antiviral activity against Influenza A virus H1N1 infected in dog MDCK cells assessed as reduction of virus-induced cytopathogenicity at 250 uM; format: functional, organism-based; summary of the method: as §3
Vero = test: Cytotoxicity against african green monkey Vero cells assessed as alteration of cell morphology up to 100 uM by microscopic analysis; format: cell-based; conditions: chlorocebus sabaeus; summary of the method: as §5
Influenza B virus = test: Antiviral activity against Influenza B virus infected in dog MDCK cells assessed as reduction of virus-induced cytopathogenicity at 250 uM; format: functional, organism-based; summary of the method: as §3
HEL = test: Cytotoxicity against human HEL cells assessed as alteration of cell morphology up to 100 uM by microscopic analysis; format: cell-based; summary of the method: as §5
[14] = system: Human immunodeficiency virus 2; test: Antiviral activity against Human immunodeficiency virus 2 ROD infected in human CEM cells assessed as reduction of virus-induced giant cell formation at 250 uM after 4 to 5 days; format: functional, organism-based; conditions: CCRF-CEM; summary of the method: as §4

| SMILES | inhibition (Sindbis virus) | inhibition (Feline coronavirus) | inhibition [2] | IC50 (HeLa [3]) | inhibition [4] | inhibition (Punta Toro virus) | IC50 (CCRF-CEM) | inhibition (Human alphaherpesvirus 1 [5]) | IC50 (L1210) | inhibition (Coxsackievirus B4) | inhibition [6] | inhibition [7] | inhibition (Human alphaherpesvirus 2) | inhibition (Human alphaherpesvirus 1 [8]) | inhibition (Influenza A virus [9]) | Activity (HeLa [10]) | Activity (MDCK) | inhibition (Felid alphaherpesvirus 1) | Activity [11] | inhibition [12] | other results |
| --- | --- | --- | --- | --- | --- | --- | --- | --- | --- | --- | --- | --- | --- | --- | --- | --- | --- | --- | --- | --- | --- |
| CCOP(=O)(OCC)C1CC(c2ccc3ccccc3c2)ON1C (centres undefined) | – | – | – | – | – | – | – | – | – | – | – | – | – | – | – | – | – | – | – | – | IC50 (K562): 90 µM |
| CCOP(=O)(OCC)C1CC(c2cccc3ccccc23)ON1C (centres undefined) | – | – | – | – | – | – | – | – | – | – | – | – | – | – | – | – | – | – | – | – | IC50 (HeLa [1]): 50 µM |
| CCOP(=O)(OCC)[C@H]1C[C@H](C(=O)Nc2ccccc2F)ON1C (mixture of isomers) | inactive | inactive | inactive | ≥ 250 µM | inactive | inactive | > 250 µM | inactive | > 250 µM | inactive | inactive | inactive | inactive | inactive | inactive | Non-toxic | Non-toxic | inactive | Non-toxic | inactive | inhibition (Human respirovirus 3): inactive; inhibition (Influenza A virus [13]): inactive; Activity (Vero): Non-toxic; inhibition (Influenza B virus): inactive; Activity (HEL): Non-toxic; inhibition [14]: inactive |
| CCOP(=O)(OCC)[C@H]1C[C@H](C(=O)Nc2cccc(F)c2)ON1C (mixture of isomers) | inactive | inactive | inactive | > 250 µM | inactive | inactive | > 250 µM | inactive | > 250 µM | inactive | inactive | inactive | inactive | inactive | inactive | Non-toxic | Non-toxic | inactive | Non-toxic | inactive | inhibition (Human respirovirus 3): inactive; inhibition (Influenza A virus [13]): inactive; Activity (Vero): Non-toxic; inhibition (Influenza B virus): inactive; Activity (HEL): Non-toxic; inhibition [14]: inactive |
| CCOP(=O)(OCC)[C@@H]1C[C@H](C(=O)Nc2cccc(F)c2)ON1C (mixture of isomers) | inactive | inactive | inactive | ≥ 250 µM | inactive | inactive | ≥ 250 µM | inactive | 228 µM | inactive | inactive | inactive | inactive | inactive | inactive | Non-toxic | Non-toxic | inactive | Non-toxic | inactive | inhibition (Human respirovirus 3): inactive; inhibition (Influenza A virus [13]): inactive; Activity (Vero): Non-toxic; inhibition (Influenza B virus): inactive; Activity (HEL): Non-toxic; inhibition [14]: inactive |
| CCOP(=O)(OCC)[C@@H]1C[C@H](C(=O)Nc2ccccc2F)ON1C (racemic) | inactive | inactive | inactive | 177 µM | inactive | inactive | 145 µM | inactive | 130 µM | inactive | inactive | inactive | inactive | inactive | inactive | Non-toxic | Non-toxic | inactive | Non-toxic | inactive | inhibition (Human respirovirus 3): inactive; inhibition (Influenza A virus [13]): inactive; Activity (Vero): Non-toxic; inhibition (Influenza B virus): inactive; Activity (HEL): Non-toxic; inhibition [14]: inactive |
| CCOP(=O)(OCC)[C@H]1C[C@H](C(=O)Nc2cccc(Br)c2)ON1C (racemic) | inactive | inactive | inactive | 180 µM | inactive | inactive | ≥ 250 µM | inactive | > 250 µM | inactive | inactive | inactive | inactive | inactive | inactive | Non-toxic | Non-toxic | inactive | Non-toxic | inactive | inhibition (Human respirovirus 3): inactive; inhibition (Influenza A virus [13]): inactive; Activity (Vero): Non-toxic; inhibition (Influenza B virus): inactive; Activity (HEL): Non-toxic; inhibition [14]: inactive |
| CCOP(=O)(OCC)[C@@H]1C[C@H](C(=O)Nc2ccc(C(C)=O)cc2)ON1C (racemic) | inactive | inactive | inactive | 211 µM | inactive | inactive | 227 µM | inactive | 150 µM | inactive | inactive | inactive | inactive | inactive | inactive | Non-toxic | Non-toxic | inactive | Non-toxic | inactive | inhibition (Human respirovirus 3): inactive; inhibition (Influenza A virus [13]): inactive; Activity (Vero): Non-toxic; inhibition (Influenza B virus): inactive; Activity (HEL): Non-toxic; inhibition [14]: inactive |
| CCOP(=O)(OCC)[C@H]1C[C@H](C(=O)Nc2ccc(Cl)cc2)ON1C (relative stereo) | inactive | inactive | inactive | ≥ 250 µM | inactive | inactive | > 250 µM | inactive | > 250 µM | inactive | inactive | inactive | inactive | inactive | inactive | Non-toxic | Non-toxic | inactive | Non-toxic | inactive | inhibition (Human respirovirus 3): inactive; inhibition (Influenza A virus [13]): inactive; Activity (Vero): Non-toxic; inhibition (Influenza B virus): inactive; Activity (HEL): Non-toxic; inhibition [14]: inactive |
